According to the RNAGym collection of RNA variant scans (doi:10.1126/science.aae0568):
This sample holds only a part of the variants without activity.

B1: tRNA (parent)
chain: GUUCCGUUGGCGUAAUGGUAACGCGUCUCCCUCCUAAGGAGAAGACUGCGGGUUCGAGUCCCGUACGGAACG

Variants of: B1
Assay: yeast fitness relative to wild type (ratio to wild type); higher = fitter; tRNA-Arg(CCU), competitive growth, 37 C, YPD
In short: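 The tRNA-Arg(CCU) gene variants were made by chemical synthesis with a 3% per-site mutation rate at 69 sites and inserted at the native genomic locus of Saccharomyces cerevisiae. After pooling, the strains were competed in YPD at 37°C for 24 hours in six parallel replicates. Gene amplicons from the start population and each end population were read by 100-nucleotide paired-end sequencing, and Darwinian fitness relative to wild type was taken from genotype frequency changes. Genotypes needed ≥ 100 starting reads, and estimates < 0.5 were set to 0.5.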

Row | Variant | yeast fitness
1 | GGUCCGUUCGCGUAAUGGUGACGCGUCUCCCUCCUAAGGAGCAGAGUGUGGGUUCGAGUCCAGUACGGCACG | ≤ 0.5
2 | GGUCCGUUGCCGUAAUGGUAACGCGUCUCCCUCCUAAGGAGAAGACUGCGGGUUCCAGUCCCGUACGGUACG | ≤ 0.5
3 | GGUCCGUUGGGGUAAUGGUUACGGGUCUCCCUCCUAAGGAGAAGACUGCGAGUUCGAGUGCCGUACGCAACG | ≤ 0.5
4 | GGUCCGUUCGCAUAAUGGUAACGCGUCUCCCCCCUAAGGAGCAGAAUGCGGGUUCGAGUCCCGUUCGGAACG | ≤ 0.5
5 | GGUCCGUUGGCGUAAUGGUAACGCGUCUCCCUACUAAGCAGAAGACUGCGGGUUCGAGUCCCGUACGGAACG | ≤ 0.5
6 | GGUCCGUUGGCGUAAUGGUAACGAGUCUCCGUCCUAAGGAGAAGACUGCGGGUUCGAGUCCCGUACGGAACG | ≤ 0.5
7 | GGUCCGUUGGCGUAAUGGUAACGCGUCUUCCUCCUAAGGAGAAGACUGCGGGUUCGAGUCCCGUACGGAACG | 0.851
8 | GGUCCGUUGGCGUAAUGGUAACGGGUCUCGUUCCAUAGGAGAAAACUGCGGGUUCGAGUCCCCUACGGAACG | 0.552
9 | GGUCCGUUGCCGUAAUGGUAACGCGUCUCCCUCCUAAGGAGAAGACUGCGGGUUCGAGUCCCGUACGGACCG | ≤ 0.5
10 | GGUCCGUUGGCGUAAUGGUAAUGCGUCUCCCCCCUAAGGAGACGACUGCCGGUUCGAGUCCCGUACGGAACG | ≤ 0.5
11 | GGUCCGUUCGCGUAAUGGUAACGCGUCUCCCUCCUAAGGAGAAGACUGCGGGUUCGAGUCCCGUACGGAGCG | 0.585
12 | GGUCCGUUGGCAUAAUGGUAACGCGUCUCCCUCCUAAGGAGAAGACUGCGGGUUUGAGUCACGUACGGAACG | ≤ 0.5
13 | GGUCCGUUGGAGUAAUGGUAACGAGACUCCCUCCUAAGGAGAACACUGCGGGUUCGAGUCCCGUACGAAACG | ≤ 0.5
14 | GGUCCGUUGGCGUAAUGAUAACGCGUAUCUCUCCUAAGGAGAAGACUGCGGGUUCGAGUCCCGUACGGAACG | ≤ 0.5
15 | GGUCCGUUGGCGUAAUGGUAACGCGUCUCCGUCCUAAGGAGAAGACUGCGGGUUCGUGUCCCGUGCGGAACG | ≤ 0.5
16 | GGUCCGUUCGCGUAAUGGUGACGCGUCUCCCUCCUAAGGAGCAGAGUGUGGGUUCGAGUCCCGUACGGCACG | 0.576
17 | GGUCCGUUGGGGUAAUGGUAACGCGUCUCCCUCCUAAGGAGAAGACUGAGGGUUCGAGUUCCGUACGCAACG | ≤ 0.5
18 | GGUCCGUUGGCGUAAUGGUAACGCGUCUCUCUCCUAAGGAGAAGACUGCGGGUUCGAGCCCCGUACGGAACG | ≤ 0.5
19 | GGUCCGUUGGCGUAAUGGUAACGAGUCUCCCUCCUAAGGAGAAGAAUGCGGGUUCGAGUCCCGUACGGUACG | 0.774
20 | GGUCCGUUGGCGUAAUGGUAAUGCGUCUCCCUCCUAAGGAGAAGACUGCGGGUUCGAGUCCCGUAUGGAACG | 0.563
21 | GGUCCGUUGGCGUAAUGGUAACGCGUUUCCCUCCUAAGGAGAAGAUUGCGGGUUCGAGUCCCGUACGGAACG | 0.999
22 | GGUCCGUUGGGGUAAUGGCGACGUGUCUCCGUCCUAAGGAGAAGACUGCGGGUUCGAGUCCCGUACGGAACG | ≤ 0.5
23 | GGUCCGUUGGCGUAAUGGUAACGCGUCUCCCUCCUAAGGAGAAGAAUGCGGGUUCGAGUCCCCUACGGAACG | 0.56
24 | GGUCCAUUGGCGGAAUGGUAACGCGUCUCCCUCCUAAGGAGAAGACUGUGGGUUCAAGUCCCGUACGGAGCG | ≤ 0.5
25 | GGUCCGUUGGCAUGAUGGUAACGCGUCUCCCUCCUAAGGAGAAGACUGCGGGUUCGAGUCCCGUACGGAACG | 0.561

Row | Variant | yeast fitness
26 | GGUCCGUUGGGGUAAUGGUUACGGGUCUCCCUCCUAAGGAGAAGACUGCGGGUUCGAGUCCCGUACGGAACG | 0.534
27 | GGUCCGUUGGGGUAAUGGUUACGGGUCUCCCUCCUAAGGAGAAGACUGCGGGUUCGAGUGCCGUACGCAACG | 0.518
28 | GGUCCGUUGGCGUAAUGGUAACGCGUCUCCCUCCUAAGAAGAAGACUGCGGGUUCGAGUCGCGUACGGAACG | ≤ 0.5
29 | GGUCCGUUGGCGUAAUGGUAACGCUUCUCCCUCCUAAGGAGAAGACUGUGGGUUCGAGUCCCGUGCGGAACG | 0.64
30 | GGUCCGUUGGCGUAAUGGUAACGCGUCUCCGUCCUAGGGAGAAGACUGCGGGUUCGAGUCCCGUACGGAACG | 0.605
31 | GGUCCGUUGGCGUAAUGGUAACGCGUCUCCCUCCUAAGGAGAAGACUGCGGGUUUGAGUCCGGUAAGGAACG | 0.577
32 | GGUCCGUUGGCGUAAUGGUAACGCCUGUCCCUCUAAAAGAGAAGACUGCGGGUUCGAGACCCGUACGGAACG | ≤ 0.5
33 | GGUCCGUUGGCGUAAUGGUAACGCGUCUCCCUCCUAAGCAGAAGACUGCGGGUUCGAGUCCCGUACGGAACG | 0.715
34 | GGUCCGUUGGCGUAAUGGUAACGCGUCUCCCUCCUAAGGAGAAGACUGCGGGUUCGAGUUACGUACCGAACG | ≤ 0.5
35 | GGUCCGUUGGCGUAAUGGUAACGCGUCUCCCUCCUAAGGAGAAGACUGCGGGUUCGAGUCCUGUACGGAACG | 0.863
36 | GGUCCGUUGGCGUAAUGGUAACGGGUCUGCGUCCUAAGGAGAAGACUGCGGGUUCGAGUCCCGCACGGAACG | ≤ 0.5
37 | GGUCCGUUGGCGUAAUGGUAACGCGUCUCCUUCCUAAGGAGAAGACUCCGGGUUCGAGUCCCGUACCGAACG | 0.702
38 | GGUCCGUUGGCGUAAUGGUAACGCGUCUCCCUCCUAAGGAGAAGACUGCGGGUUCGAGUACCGUAGGGAACG | 0.989
39 | GGUCCGUUGGCGUAAUGGUAACGCGUCUCCCUACUAAGGAGAAGACUGGGGGUUCGAGUCCCGCACCGAACG | ≤ 0.5
40 | GGUCCGUUGGCGUAAUGGUAACGCGUCUCCAUCCUAAGGAGAAGACUGCGGGUUCUAGUCCCGUACAGAACG | ≤ 0.5
41 | GGUCCGUUGGCGUAAUGGUAACGCGUCUCGCUCCUAAGGAGAAGACUGCGGGUUCGAGUCUCGUACGAAACG | 0.531
42 | GGUCCGUUGGCGUAAUGGUAACGCGUAUCCCUCCUAAGGAGAAGACUGCGGGUUCGAGUCCCGUACUGAACG | ≤ 0.5
43 | GGUCCGUUGGCGUAAUGGUAACGCGUUUCCCUCCUAAGGAGAAGCCUGCGGGUUCGAGUCCCGUACGGAACG | 0.657
44 | GGUCCGUUGGUGUAAUGGUCACGCGUCUCCCUCCUAAGGAGAAGACUGCGGGUUCGAGUCCCGUACGGACCG | 0.667
45 | GGUCCGUUGGCGUAAUGGUAAAGCAUCUCCCUCCUAAGGAGAAGACUGCGGGUUCAAGUCCCGUACGGAACG | ≤ 0.5
46 | GGUCCGUUGGCGUAAUGGUAACGCGUCUGCCUCCUAAGGAGAAGACUGGGGGUUCGAGUCCCGUACGGAACG | ≤ 0.5
47 | GGUCCGUUGACGUAAUGGUAACGCGUCUCCCUCCUAAGGAGAAGACUGCGGGUUCGAGUCCCGUACGGAACG | 0.697
48 | GGUCCGUUGACGUAUUGGUACCGCCUCUCCCUCCUAAGGAGAAGACUGCGGGUUCGAGUCCCGUACGGAACG | ≤ 0.5
49 | GGUCCGUUGGCGUAAUGAUAACGCGUAUCUCUCCUAAGGAGAAGACUGCGGGUUCGAGUCCCGUUCGGAACG | ≤ 0.5
50 | GGUCCGUUGGCGUAAUGGUAACGCGUCUCUCUCCUAAGGAGAAGAAUGCGGGUUCGAGUCCCGUACGGAACG | 0.692

Row | Variant | yeast fitness
51 | GGUCCGUUGGCGUAAUGGUAACGCGUCUCACUCCGAAGGAGAAGACUGCGCGUUCGAGUCCCGUACGGAACG | ≤ 0.5
52 | GGUCCGUUGGGGUAAUGGUAACGCGUCUCCCUCCUAACGAGAAAACUGCGGGUUCGAGUCCUGCACGGAACG | ≤ 0.5
53 | GGUCCAUUGGCGUAAUGGUGACGCGUCUCCCUCCUAAGGAGAAGACUGCGGGUUCGAGUCCCGUACGGAACG | 0.61
54 | GGUCCGUUGGCGUAAUAGUAACGUGUCUCCCUCCUUUGGAGAAGACUGCGGGUUCGAGUCCCGUACGGAUCG | ≤ 0.5
55 | GGUCCGUUGGCGUAAUGGUAACGCGUCUUCCUCCUAAGGAGAAGACUGCGGGUCCGGGCCCCGUACGGAACG | ≤ 0.5
56 | GGUCCGUUGGCAUAUUGGUAACGGGUCUCCCUCCUAAGGAGAAGACUGCGGGAUCGAGUCCCGAACGGAACG | ≤ 0.5
57 | GGUCCGUUGGCGUAAUGGUAAAGCCUCUCCCUUCUAAGGAGAAGACUGCGGGUUCGAGUCCCGUACGGCACG | ≤ 0.5
58 | GGUCCGUUGGCGUAAUGGUAACGCGUCUCCCUUGUAAGGAGAAGACUGCGGGUUCGAGACCCGUACGGAACG | ≤ 0.5
59 | GGUCCGUUGGCGUAAUGGUAACGCGUCUCCCUCCUAAGGAGAAGACUGCGGGUUCGAGUCCGGUACAGAACG | 0.526
60 | GGUCCGUUGGCGUAAUGGUAACGCGUGUCCCUUCUAAGGAGAAGACUGCGGGUUCGAGUCCCGUACGGAACG | 0.644
61 | GGUCCAUUGGCAUAAUGGUAACGCGUUUCCCUCCUUAGGAGAAGACUGCGGGUUCGAGUGCCGUACGGAACG | ≤ 0.5
62 | GGUCCGUUGGGGUAAUGGUAACGCGUCUCCCUCCUAAGGAGAAGACUGCGGGUUCGAGUCCCGUAUGGAACG | ≤ 0.5
63 | GGUCCGUUGGCGUAAUGGUAACGCGUCUCCCUCCUAAGGAGAAGACUGCGGGUUCGAGUCGCGUACGGAACG | 0.556
64 | GGUCCGUUGGCGUAAUAGUAACACGUCUCCCUCCUAACGGGAAGACUGCGGGUUCGAGUCCCGUACGGAACG | 0.694
65 | GGUCCGUUGGCGUAAUGGUAAAGCAUCUCCCUCCUAAGGAGAAGACUGCGGGUUCGAGUCCCGUACGGAACG | 0.639
66 | GGUCCGUUGGAGUAAUGGUAACGAGACUCCCUCCUAAGGAGAACACUGCGGGUUCGAGUCCCGUACGGAACG | ≤ 0.5
67 | GGUCCGUUGGCGUAAUGGUAACGCGUCUCCCUUGUAAGGAGAAGACUGCGGGUUCGAGUCCCGUACGGUACG | ≤ 0.5
68 | GGUCCGUUGCCGUAAUGGUAACGCGUCUCCCUCCGAAGGAGAAGAUUGCGGGUUCGAGUCCCGUCCCGAACG | ≤ 0.5
69 | GGUCCGUUGCCGUAAUGGUAACGCGUCUCCCUCCUAAGGAGAAGUUCGCGGGUUCGAGUCCCGCACGGAACG | ≤ 0.5
70 | GGUCCGUUGGCGUAAUCGUAACGCGUCUCCCUUCUAAGGAGAAGACAGCGGGUUCGAGUCCCGUACGGUACG | ≤ 0.5
71 | GGUCCGUUGGCGUAAUGGUAACGCCUCUUCCUUCUAAGGGGAAGACUGCGGAUUCGAGCCCCGUUCGGAACG | 0.581
72 | GGUCCGUUGGCGUAAUGGUAAUGCGUCUCCCCCCUAAGGAGAAGACUGCCGGUUCGAGUCCCGUACGGAACG | 0.658
73 | GGUCCGUUGGCGUAAUGGUAACGCGUCUCUCCCCUAAGGAGAAGACUGCGGGUUGGAGUCCCGUACGGAACG | ≤ 0.5
74 | GGUCCGUUGGCAUAAUGGUAACGCGUCUCCCUCAUAGGGAGAAGACUGCGGGUUCGAGUCCCGUACGGAACG | ≤ 0.5
75 | GGUCCGUUGGGGUAAUGGUAACGCGUCUCCCUCCUAAGGAGAAGACUGCGGGUUCGAGUCCCGUACGGAACG | 0.703
